Most compounds without a hit are left out; they make up all but 1.9% or so of the library.
FAS-TE inh: FAS thioesterase (human) inhibition. P49327. recombinant FAS-TE, OMFH fluorogenic substrate, fluorescence endpoint. inhibition, % at 15 µM. 360,000 tested, 0.67% active. AID 602261;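 active = compounds whose normalised, plate-corrected inhibition of enzyme fluorescence in the single-dose primary screen is 50% or more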;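 also: 0% = DMSO with enzyme and 100% = substrate without enzyme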
LMPTP inh: LMPTP (human) inhibition; inhibition, % at 20 µM; recombinant LMPTP-A, OMFP fluorogenic substrate, fluorescence intensity; 360,000 tested, 0.22% active;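 active = compounds that cut the enzyme signal by at least half of the control window in the single-dose screen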;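 also: plate controls were DMSO wells with enzyme plus substrate for no effect and substrate without enzyme for full effect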
Target sequence (P24666 whole entry, looked up): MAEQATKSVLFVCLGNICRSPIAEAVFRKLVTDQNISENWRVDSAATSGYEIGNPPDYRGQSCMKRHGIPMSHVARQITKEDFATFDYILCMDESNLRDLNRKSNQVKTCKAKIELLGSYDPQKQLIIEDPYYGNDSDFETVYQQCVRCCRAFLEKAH
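Test system: LMPTP-A phosphatase enzyme; input: 0.625 nM LMPTP-A final; reagent: OMFP substrate, 400 µM final; compound dosing: 20 µM single dose, 3% DMSO; incubation: 50 min dark incubation at room temperature; measured by: endpoint fluorescence intensity from OMFP dephosphorylation; measure: % inhibition relative to no-enzyme and uninhibited control wells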
STEP inh: STEP (human) phosphatase inhibition | inhibition, % at 20 µM | 360,000 tested, 0.25% active | recombinant STEP, OMFP fluorogenic substrate, fluorescence | AID 588621 | P54829;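 active = inhibition at 20 µM, scaled per plate between control wells, above about 37%, limit read from the data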;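 also: 0% = DMSO with enzyme and substrate and 100% = substrate only without enzyme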
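Test system: STEP tyrosine phosphatase / Reagent: OMFP at 25 µM / Doses: 20 µM, 1% DMSO / Read-out: percent inhibition scaled to no-enzyme and uninhibited-enzyme controls, plate-pattern corrected / Detection: FITC-channel fluorescence of OMFP product / Medium: Bis-Tris buffer pH 6.0, 2.5 mM DTT, 0.005% Tween 20 / Schedule: 20 min at room temperature, dark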
SUMO1 PPI mod: alters human SUMO1 binding to SIM partners; P63165; SUMO1 binding to a labelled peptide, TR-FRET, 1 h; inhibition, % at 20 µM; 360,000 tested, 0.33% active; AID 602429; in the data active = inhibition above about 37%
Target sequence (P63165 whole entry, looked up): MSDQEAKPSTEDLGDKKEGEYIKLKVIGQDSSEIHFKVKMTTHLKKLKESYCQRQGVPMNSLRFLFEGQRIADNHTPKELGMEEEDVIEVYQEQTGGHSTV
Scp1 inh: Scp-1 (human) phosphatase inhibition. inhibition, % at 20 µM. Recombinant Scp1, phosphopeptide, malachite green phosphate absorbance. Q9GZU7. 340,000 tested, 0.88% active;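 active = inhibition above about 50% at 20 µM, limit read from the data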;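 also: plate controls were DMSO wells with enzyme for no effect and wells lacking enzyme for full effect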
Target sequence (Q9GZU7 76-261 limits assumed): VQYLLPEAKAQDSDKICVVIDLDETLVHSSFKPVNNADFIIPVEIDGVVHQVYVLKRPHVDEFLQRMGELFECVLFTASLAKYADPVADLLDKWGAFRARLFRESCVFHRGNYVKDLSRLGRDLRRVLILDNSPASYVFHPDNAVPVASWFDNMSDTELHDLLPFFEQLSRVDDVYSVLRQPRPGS
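Test system – truncated SCP-1 phosphatase (76-261aa) · Reagent – Phosphorylated 17-residue peptide substrate · Incubation – 45 min room-temperature reaction, 5 min colour, 30 min stabiliser · Detection – colorimetric phosphate reagent with accelerator and stabiliser, absorbance at 630 nm · Measure – % inhibition at 20 µM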
FAS-TE conf: confirmation of human fatty acid synthase thioesterase inhibitors | shares compounds with FAS-TE inh | 2,300 tested, 45% active | inhibition, % at 15 µM | recombinant FAS-TE, OMFH fluorogenic substrate, fluorescence;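 active = compounds inhibiting the enzyme by at least 50% at 15 µM in any one of the replicates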;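 also: 0% = enzyme with DMSO only and 100% = wells lacking enzyme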
* marks the source's active call; other numbers are inactive results.

`O=C(CSc1nnnn1-c1ccc(Cl)cc1)N1CCc2ccccc2C1` gave FAS-TE inh 11, LMPTP inh 1, STEP inh -1, SUMO1 PPI mod -2 and Scp1 inh -16.
For CCOC1=C2[C@@H](CN(S(=O)(=O)c3ccc(C)cc3)[C@H]2c2cccc3ccccc23)[C@H]2C(=O)N(C3CCCCC3)C(=O)[C@H]2C1 the results were FAS-TE inh 67*, LMPTP inh 2, STEP inh 2, SUMO1 PPI mod -4 and FAS-TE conf 13.
Screening COc1ccc(C(=O)NCc2ccc3c(c2)cc(C)n3C)cc1 returned FAS-TE inh -6, LMPTP inh 15, STEP inh 1, SUMO1 PPI mod -20 and Scp1 inh -9.
O=C(Nc1ccc(Oc2cccc(C(F)(F)F)c2)nc1)c1cccs1 was read as FAS-TE inh 21, LMPTP inh 3, STEP inh 2, SUMO1 PPI mod 0 and Scp1 inh -13.
Screening CCc1c(-c2cccc(OC)c2)ncn1Cc1cccc(-c2ccccc2)c1 returned LMPTP inh 12 and SUMO1 PPI mod -1.
`O=C1[C@H]2[C@@H](c3ccc(F)cc3)N3C(=O)N(c4ccccc4)C(=O)[C@@]3(Cc3ccccc3)[C@H]2C(=O)N1C1CCCCC1` gave FAS-TE inh 59*, LMPTP inh 1, STEP inh 0, SUMO1 PPI mod 7, Scp1 inh -15 and FAS-TE conf 36*.
CCO[C@H]1OC(C(=O)NCc2ccccc2)=C[C@@H](C2CCCCC2)[C@@H]1CCCO was read as FAS-TE inh 57*, LMPTP inh 0, STEP inh 4, SUMO1 PPI mod 1, Scp1 inh -8 and FAS-TE conf 63*.
`O=C(CNc1ccccc1)N/N=C/c1cc([N+](=O)[O-])ccc1N1CCCC1` gave FAS-TE inh 52*, LMPTP inh 2, STEP inh 4, SUMO1 PPI mod -18, Scp1 inh 1 and FAS-TE conf 29.
Screening CC(C)Oc1ccc(C(=O)Nc2c3c(nn2-c2ccccc2)CS(=O)(=O)C3)cc1 returned FAS-TE inh 2, LMPTP inh -1, STEP inh 3, SUMO1 PPI mod -1 and Scp1 inh 4.
Screening COCCNC(=O)CSc1ccccc1C(=O)NC1CCCc2ccccc21 (configuration not stated) returned FAS-TE inh 1, LMPTP inh 0, STEP inh -2, SUMO1 PPI mod 0 and Scp1 inh 2.
For NC(=O)[C@H]1CC2(CC(c3cccc(NC(=O)CC(c4ccccc4)c4ccccc4)c3)=NO2)CN1C(=O)C(c1ccccc1)c1ccccc1 (some centres not stated) the results were FAS-TE inh 67*, LMPTP inh 16, STEP inh 0, SUMO1 PPI mod 7, Scp1 inh -9 and FAS-TE conf 22.
O=C(O)c1ccc(Cl)c(NC(=S)NC(=O)c2cccc(COc3ccccc3)c2)c1 was read as FAS-TE inh 61*, LMPTP inh 4, STEP inh 8, SUMO1 PPI mod 7, Scp1 inh -9 and FAS-TE conf 72*.
Screening CCCS(=O)(=O)NC(=O)C1(C)CCN(C(=O)c2ccc(C#N)cc2)C1 (configuration not stated) returned FAS-TE inh -4, LMPTP inh -1, STEP inh 4 and SUMO1 PPI mod 2.
`CCn1cc(C(=O)NCCc2ccc(Cl)cc2)c(=O)c2cc(S(=O)(=O)N(C)C)ccc21` gave FAS-TE inh 75*, LMPTP inh 0, STEP inh -3, SUMO1 PPI mod -31, Scp1 inh -7 and FAS-TE conf 34.
`COC(=O)[C@@]1(Cc2ccc(OC)cc2)[C@H]2c3cc(C(=O)N4CCCC4)n(CCc4ccc(OC)c(Br)c4)c3C[C@H]2CN1C(=O)c1ccccc1` gave FAS-TE inh 73*, LMPTP inh 8, SUMO1 PPI mod 7 and FAS-TE conf 15.
For COc1ccccc1NS(=O)(=O)c1cc(NC(=O)c2ccccc2C)ccc1N1CCOCC1 the results were FAS-TE inh 53*, LMPTP inh 3, STEP inh 1, SUMO1 PPI mod 2, Scp1 inh -7 and FAS-TE conf 15.
COc1ccc(C(=O)COC(=O)C(CCSC)NC(=O)COc2ccccc2)cc1 (configuration not stated) was read as FAS-TE inh 64*, LMPTP inh 1, STEP inh -1, SUMO1 PPI mod 2, Scp1 inh -8 and FAS-TE conf 14.
C[C@@]12C(=O)Nc3ccc(Cl)cc3C(=O)N1[C@H]1c3cc(Cl)ccc3OC[C@@H]1[C@@H]2c1ccccc1 was read as FAS-TE inh 77*, LMPTP inh 1, STEP inh 2, SUMO1 PPI mod -9, Scp1 inh -11 and FAS-TE conf 24.
COc1ccc2c(c1)c(=O)oc1c(C)c(OC(C)C(=O)NCC3CCC(C(=O)O)CC3)ccc12 (configuration not stated) was read as FAS-TE inh 0, LMPTP inh 0, STEP inh -1, SUMO1 PPI mod 13 and Scp1 inh -1.
For CCC(C)Sc1ccc([C@H]2N[C@@](Cc3ccccc3)(C(=O)OC)[C@H]3C(=O)N(C)C(=O)[C@@H]23)cc1 (some centres not stated) the results were FAS-TE inh 29, LMPTP inh 2, STEP inh 4, SUMO1 PPI mod 5 and Scp1 inh -7.
CN(CC(=O)Nc1ccc(Cl)c(Cl)c1)C(=O)C12CC3CC(CC(C3)C1)C2 was read as FAS-TE inh 54*, LMPTP inh 2, STEP inh -4, SUMO1 PPI mod 4, Scp1 inh -5 and FAS-TE conf 19.
`O=C(Sc1nnc(-c2ccccc2)o1)N1c2ccccc2Sc2ccccc21` gave FAS-TE inh 60*, LMPTP inh 3, STEP inh -2, SUMO1 PPI mod -4, Scp1 inh -14 and FAS-TE conf 28*.
`O=C1NC[C@H](Cc2ccccc2)N(C[C@@H]2CCCN2C[C@H](Cc2ccc(O)cc2)N2C[C@H](Cc3ccccc3)N(CC3CCCCCC3)C(=O)C2=O)C1=O` gave FAS-TE inh 43, LMPTP inh 8 and SUMO1 PPI mod 2.
Screening Cc1ccc2nc3n(c(=O)c2c1)-c1cc2ccccc2cc1C(=O)NC3CC(C)C (configuration not stated) returned FAS-TE inh 17, LMPTP inh -3, STEP inh 0 and SUMO1 PPI mod -2.
For Cc1cc(C)n2nc(SCC(=O)NC3CCCCC3)nc2n1 the results were FAS-TE inh -1, LMPTP inh -2, STEP inh 35, SUMO1 PPI mod 0 and Scp1 inh -11.
